From ChEMBL document CHEMBL3576863, “Structural requirements for bisphosphonate binding on hydroxyapatite: NMR study of bisphosphonate partial esters” (ACS Med Chem Lett, 2015) come the findings set out here.

Structures are written as SMILES. Calls of active or inactive are those of the source. The rule behind the calls is not given here.

The test system of one series is Hydroxyapatite. The series is described as follows: Binding affinity to hydroxyapatite at 3.2 to 3.7 mM after 1 hr by NMR analysis relative to control.
Conditions: not given
The method in brief:
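Synthetic hydroxyapatite used as a bone model. Each bisphosphonate solution was mixed with HAP for 1 h. Percent HAP-bound was calculated from the solution concentration difference before and after incubation. Statistical comparison by t test.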
`NCCCC(O)(P(=O)(O)O)P(=O)(O)O` showed an Activity of 70%.

Take `O=P(O)(O)C(Cl)(Cl)P(=O)(O)O` [CLODRONIC ACID]: the Activity stood at 41.9%.

With `CC(O)(P(=O)(O)O)P(=O)(O)O` [ETIDRONIC ACID], the Activity came to 70%.

For the molecule `O=P(O)(O)CP(=O)(O)O`, the Activity turned out to be 70%.

The subject of a further series is Hydroxyapatite. Kind of series: Binding affinity to hydroxyapatite at 3.6 to 10.7 mM after 1 hr by NMR analysis relative to control.
Conditions: not given
The method in brief:
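Hydroxyapatite (HAP) used as a synthetic bone surrogate. BP solution mixed with HAP for 1 h. Bound fraction expressed as percent of BP bound to HAP, calculated from the concentration difference of the BP solution before and after HAP incubation. Statistics by t test.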
Regarding `CC(O)(P(=O)(O)O)P(=O)(O)Oc1ccccc1` (stereo unspecified), the Activity amounted to 48%.

With `CC(C)OP(=O)(O)C(Cl)(Cl)P(=O)(O)O`, the outcome was inactive.

In turn, `COP(=O)(OC)C(O)(CCCN)P(=O)(O)O` (stereo unspecified) returned an Activity of 21.7%.

Regarding `COP(=O)(OC)C(C)(O)P(=O)(O)O` (stereo unspecified), the Activity is 12.6%.

`COP(=O)(O)C(C)(O)P(=O)(OC)OC` (stereo unspecified): the outcome was inactive.

As to `CC(C)OP(=O)(OC(C)C)C(C)(O)P(=O)(O)O` (stereo unspecified), the Activity worked out at 11.4%.

`CC(=O)NCCCC(OC(C)=O)(P(=O)(O)O)P(=O)(O)O` returned an Activity of 47.7%.

`COP(=O)(O)C(O)(CCCN)P(=O)(O)O` (stereo unspecified) displayed an Activity of 31%.

For `COP(=O)(O)C(Cl)(Cl)P(=O)(O)O`, the outcome was inactive.

Regarding `COP(=O)(O)CP(=O)(O)OC`, the outcome was inactive.

As to `COP(=O)(O)CP(=O)(O)O`, the Activity was 18.6%.

On to `COP(=O)(O)C(C)(O)P(=O)(O)O` (stereo unspecified), for which the Activity was found to be 55.6%.

Regarding `COP(=O)(O)CP(=O)(OC)OC`, the result was inactive.

`COP(=O)(O)C(C)(O)P(=O)(O)OC` (stereo unspecified) registered an Activity of 3.8%.

In the next series the test system is Homo sapiens. Kind of series: Half life in human plasma at 1 mg/kg, iv. In kind it is ADME, organism-based. The settings on record: in vivo.
`NCCC(O)(P(=O)(O)O)P(=O)(O)O` [PAMIDRONIC ACID]: the t1/2 came out at 1 h.

System in the next series: not listed separately
The series is described as follows: Half life in human plasma at 2.5 to 4 mg/kg, iv. In kind it is ADME, organism-based.
Conditions: not given
What is called half-life is the time in which the quantity being followed falls by half. A high value points to slow decline. In turn, `O=P(O)(O)C(Cl)(Cl)P(=O)(O)O` [CLODRONIC ACID] gave a half-life of 1 h.

System in a further series: not listed separately
The series is described as follows: Half life in human plasma at 0.015 mg/kg, iv. The format is ADME, organism-based.
Conditions: not given
Take `CC(O)(P(=O)(O)O)P(=O)(O)O` [ETIDRONIC ACID]: the half-life was 1 h.
